Experiments:
[1] = Tmax in western atherogenic diet fed ApoE-/- mouse blood at […], iv administered as bolus injection measured for 60 mins by PET analysis; assay type: ADME, organism-based; conditions: in vivo, 1 h
Procedure, shortened: (§1)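 A 10 min transmission scan preceded tail-vein IV bolus of radiotracer (~7.5 MBq, over 30 s) in diet-fed ApoE-/- mice. Dynamic whole-body PET ran for 60 min (4×15 s, 4×1 min, 11×5 min frames), corrected for attenuation and scatter, 3D-OSEM/MAP reconstruction. Volumetric organ ROIs gave %ID·cc⁻¹ time-activity curves; n = 2 per group.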

[2] = Stability of compound in 10% EtOH/saline assessed as compound degradation measured upto 75 mins by analytical radio-HPLC analysis; assay type: physicochemical; conditions: buffer, 1.25 h
Procedure, shortened: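 Radiotracer formulated in 10% EtOH/0.9% saline was held at room temperature up to 75 min. Samples were analysed by analytical radio-HPLC (C18, 0.1 M ammonium formate/ACN gradient, 1 mL·min⁻¹).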

[3] = Octanol/PBS distribution coefficient, logD of compound at pH 7.4 incubated for 10 mins under shaking condition by gamma counter analysis; assay type: physicochemical
Procedure, shortened: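 Radiotracer partitioning between 1-octanol and 1× PBS at pH 7.4. Mean ± standard error of two independent experiments, each in quadruplicate.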

[4] = Drug distribution in western atherogenic diet fed ApoE-/- mouse myocardium assessed as myocardial retention at […], iv administered as bolus injection measured for 60 mins by PET analysis; assay type: ADME, organism-based; conditions: in vivo, 1 h; procedure, shortened: as §1
[5] = Drug distribution in western atherogenic diet fed ApoE-/- mouse liver at […], iv administered as bolus injection measured for 60 mins by PET analysis; assay type: ADME, organism-based; conditions: in vivo, 1 h; procedure, shortened: as §1
[6] = Drug distribution in western atherogenic diet fed ApoE-/- mouse kidney at […], iv administered as bolus injection measured for 60 mins by PET analysis; assay type: ADME, organism-based; conditions: in vivo, 1 h; procedure, shortened: as §1
[7] = Drug excretion in western atherogenic diet fed ApoE-/- mouse urine at […], iv administered as bolus injection measured for 60 mins by PET analysis; assay type: ADME, organism-based; conditions: in vivo, 1 h; procedure, shortened: as §1
[8] = Drug distribution in western atherogenic diet fed ApoE-/- mouse blood assessed as compound remaining at […], iv administered as bolus injection measured for 30 mins by gamma counter analysis; assay type: ADME, organism-based; conditions: in vivo, 0.5 h
Procedure, shortened: (§2)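 Diet-fed male ApoE-/- mice (39 ± 5 g, n = 4-6) under 2% isoflurane received radiotracer (~7.5 MBq, 100-200 µL) IV by tail-vein bolus over 30 s. After 30 min, blood was taken by cardiac puncture, then PBS/formalin perfusion and organ dissection. Uptake is decay-corrected %ID normalized to tissue mass (%ID/g).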

[9] = Drug distribution in western atherogenic diet fed ApoE-/- mouse blood assessed as compound remaining at 14 to 16 MBq, iv administered as bolus injection measured for 150 mins by gamma counter analysis; assay type: ADME, organism-based; conditions: in vivo, 2.5 h, dose 14-16 MBq
[10] = Drug distribution in western atherogenic diet fed ApoE-/- mouse myocardium assessed as compound remaining at […], iv administered as bolus injection measured for 30 mins by gamma counter analysis; assay type: ADME, organism-based; conditions: in vivo, 0.5 h; procedure, shortened: as §2
[11] = Drug distribution in western atherogenic diet fed ApoE-/- mouse liver at […], iv administered as bolus injection measured for 30 mins by gamma counter analysis; assay type: ADME, organism-based; conditions: in vivo, 0.5 h; procedure, shortened: as §2
[12] = Drug distribution in western atherogenic diet fed ApoE-/- mouse bone at […], iv administered as bolus injection measured for 30 mins by gamma counter analysis; assay type: ADME, organism-based, Bone element; conditions: in vivo, 0.5 h; procedure, shortened: as §2
[13] = Drug distribution in western atherogenic diet fed ApoE-/- mouse brain at […], iv administered as bolus injection measured for 30 mins by gamma counter analysis; assay type: ADME, organism-based; conditions: in vivo, 0.5 h; procedure, shortened: as §2
[14] = Drug distribution in western atherogenic diet fed ApoE-/- mouse fat tissue at […], iv administered as bolus injection measured for 30 mins by gamma counter analysis; assay type: ADME, organism-based, Adipose tissue; conditions: in vivo, 0.5 h; procedure, shortened: as §2
[15] = Drug distribution in western atherogenic diet fed ApoE-/- mouse lung at […], iv administered as bolus injection measured for 30 mins by gamma counter analysis; assay type: ADME, organism-based; conditions: in vivo, 0.5 h; procedure, shortened: as §2
[16] = Drug distribution in western atherogenic diet fed ApoE-/- mouse muscle tissue at […], iv administered as bolus injection measured for 30 mins by gamma counter analysis; assay type: ADME, organism-based; conditions: in vivo, 0.5 h; procedure, shortened: as §2
[17] = Drug distribution in western atherogenic diet fed ApoE-/- mouse spleen at […], iv administered as bolus injection measured for 30 mins by gamma counter analysis; assay type: ADME, organism-based; conditions: in vivo, 0.5 h; procedure, shortened: as §2
[18] = Drug distribution in western atherogenic diet fed ApoE-/- mouse stomach at […], iv administered as bolus injection measured for 30 mins by gamma counter analysis; assay type: ADME, organism-based; conditions: in vivo, 0.5 h; procedure, shortened: as §2
[19] = Drug distribution in western atherogenic diet fed ApoE-/- mouse pancreas at […], iv administered as bolus injection measured for 30 mins by gamma counter analysis; assay type: ADME, organism-based; conditions: in vivo, 0.5 h; procedure, shortened: as §2
[20] = (§3) Stability in western atherogenic diet fed ApoE-/- mouse plasma assessed as intact compound level at ~75 MBq, iv administered as bolus injection and measured after 30 mins by gamma counter analysis; assay type: ADME, organism-based; conditions: read-out: Stability
Procedure, shortened: (§4)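 Blood was drawn by cardiac puncture into K₂EDTA tubes 30 min after IV radiotracer in diet-fed ApoE-/- mice. Optional IV pretreatment 15 min before: unlabelled analogue 2.5 mg/kg or WAY170523 7.5 mg/kg. Pooled protein-free plasma was spiked with standard and run on radio-HPLC (C18, ammonium formate/ACN). Fractions were collected each minute and gamma-counted to give the parent fraction.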

[21] = as §3, with “injection pretreated with 6-fluoro-N-(4-fluoro-3-methylphenyl)methyl)-5-(2-fluoroethoxy)-4-oxo-3,4-dihydroquinazoline-2-carboxamide followed by tracer addition” for “injection”; assay type: ADME, organism-based; conditions: read-out: Stability; procedure, shortened: as §4
[22] = as §3, with “injection pretreated with N-(2-(4-(N-benzyl-N-(2-(hydroxycarbamoyl)-4,6-dimethylphenyl)sulfamoyl)phenoxy)ethyl)benzofuran-2-carboxamide followed by tracer addition” for “injection”; assay type: ADME, organism-based; conditions: read-out: Stability; procedure, shortened: as §4
[23] = Drug distribution in western atherogenic diet fed ApoE-/- mouse aortic plaques at […], iv administered as bolus injection measured for 30 mins by Oil Red O staining based autoradiography; assay type: ADME, organism-based, Aorta; conditions: in vivo, 0.5 h
Procedure, shortened: (§5)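 Male ApoE-/- mice were fed a western atherogenic diet from 8 weeks of age for 13-16 weeks. Radiotracer (~7.5 MBq) was given IV by tail-vein bolus over 30 s. Blocking: unlabelled tracer analogue (2.5 mg/kg; DMA/propylene glycol/PEG400/water) or WAY170523 (7.5 mg/kg; DMSO/PEG400/water), both IV 15 min before. At 30 min, perfused aortae were exposed to a phosphor screen for 10 half-lives (%ID·mm⁻²), with ORO staining.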

[24] = (§6) Drug distribution in western atherogenic diet fed ApoE-/- mouse aortic plaques at […], iv administered as bolus injection pretreated with 6-fluoro-N-(4-fluoro-3-methylphenyl)methyl)-5-(2-fluoroethoxy)-4-oxo-3,4-dihydroquinazoline-2-carboxamide for 15 mins followed by tracer addition and measured after 30 mins by Oil Red O staining based autoradiography; assay type: ADME, organism-based, Aorta; conditions: in vivo, 0.5 h; procedure, shortened: as §5
[25] = (§7) Drug distribution in western atherogenic diet fed ApoE-/- mouse aortic plaques at […], iv administered as bolus injection pretreated with N-(2-(4-(N-benzyl-N-(2-(hydroxycarbamoyl)-4,6-dimethylphenyl)sulfamoyl)phenoxy)ethyl)benzofuran-2-carboxamide for 15 mins followed by tracer addition and measured after 30 mins by Oil Red O staining based autoradiography; assay type: ADME, organism-based, Aorta; conditions: in vivo, 0.5 h; procedure, shortened: as §5
[26] = as §6, with “plaques assessed as reduction in radioactivity” for “plaques”, “autoradiography relative to control” for “autoradiography”; assay type: ADME, organism-based, Aorta; parameters: scale not given: the % may be the effect or the level left; conditions: in vivo, 0.5 h; procedure, shortened: as §5
[27] = as §7, with “plaques assessed as reduction in radioactivity” for “plaques”, “autoradiography relative to control” for “autoradiography”; assay type: ADME, organism-based, Aorta; parameters: scale not given: the % may be the effect or the level left; conditions: in vivo, 0.5 h; procedure, shortened: as §5

Tmax [1]: 37.5 s | Stability [2]: Stable | logD at 10 min [3]: 3.09 | Drug uptake [4]: < 0.5 %ID/cc | Drug uptake [5]: 6.43 %ID/cc | Drug uptake [6]: 4.42 %ID/cc | Drug excretion [7]: Active | Drug uptake [8]: 3.28 % ID/g | Drug uptake [9]: Active | Drug uptake [10]: ~ 1 % ID/g | Drug uptake [11]: 3.32 % ID/g | Drug uptake [12]: ~ 2 % ID/g | Drug uptake [13]: ~ 2 % ID/g | Drug uptake [14]: ~ 2 % ID/g | Drug uptake [15]: ~ 2 % ID/g | Drug uptake [16]: ~ 2 % ID/g | Drug uptake [17]: ~ 2 % ID/g | Drug uptake [18]: ~ 2 % ID/g | Drug uptake [19]: 2.14 % ID/g | remaining at 0.5 h [20]: 78% | remaining at 0.5 h [21]: 78% | remaining at 0.5 h [22]: 87% | Drug uptake [23]: 270 %ID.m^-2 | Drug uptake [24]: 208.2 %ID.m^-2 | Drug uptake [25]: 173.4 %ID.m^-2 | Activity [26]: 23% | Activity [27]: 36%
SMILES: Cc1cc(CNC(=O)c2nc3ccc(F)c(OCC[18F])c3c(=O)[nH]2)ccc1F

— ChEMBL document CHEMBL5338774, “Quinazoline-2-Carboxamides as Selective PET Radiotracers for Matrix Metalloproteinase-13 Imaging in Atherosclerosis” (J Med Chem, 2023)
